A selection: hits, their analogues and other compounds. The true share with any hit is near 5.2%.
core dimer inh – inhibitors of HCV core protein dimerization, primary screen, biochemical, TR-FRET, high-throughput; hit rate 0.33% among 300,000; TR-FRET GST/Flag-core106 dimerization, 1536-well; inhibition, % at 5 µM; AID 1899, 2009;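 active means inhibition above the mean of all tested compounds plus 3 SD, set per screening campaign, cut at about 45% in these data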
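test system = GST/Flag-tagged HCV core106 proteins | probe or stimulus = Eu donor and XL665 acceptor anti-tag antibodies | times = compound-protein-antibody incubation 4 h at 22.5 °C | signal = TR-FRET, excitation 340 nm, emission 617 and 671 nm | measure = percent inhibition of core106 dimerization signal | controls = wells lacking GST-core106 and wells with excess unlabelled core106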
M18AAP inhibitor – PfM18AAP inhibitors, malaria aminopeptidase, primary screen, biochemical, QFRET, recombinant enzyme. AID 1822, 2009. inhibition, % at 7.35 µM. H-Glu-NHMec fluorogenic cleavage. M18 aspartyl aminopeptidase (Plasmodium falciparum 3D7). hit rate 1.2% among 290,000;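 active means inhibition above the campaign mean inhibition over all tested compounds plus 3 SD, cut at about 28% in these data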;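 further: 0% = plate median of test compound wells and 100% = 2 mM ZnCl2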
ZTA counter – counter-screen for EBNA-1 inhibitors: inhibitors of Epstein-Barr virus ZTA; P03206; ZTA-DNA binding, fluorescence polarization; inhibition, % at 11 µM; hit rate 0.15% among 320,000; in the data active means inhibition above about 33%
Target sequence (P03206 whole entry, looked up): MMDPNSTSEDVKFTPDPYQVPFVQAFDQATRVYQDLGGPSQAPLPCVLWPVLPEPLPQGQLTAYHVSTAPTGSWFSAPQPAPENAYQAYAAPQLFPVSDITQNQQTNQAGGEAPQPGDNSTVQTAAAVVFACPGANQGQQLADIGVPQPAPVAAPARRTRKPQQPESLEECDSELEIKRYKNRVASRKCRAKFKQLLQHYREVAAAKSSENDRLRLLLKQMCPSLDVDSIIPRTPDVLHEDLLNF
EBNA-1 inh – EBNA-1 DNA-binding inhibitors, primary screen, biochemical, fluorescence polarization; inhibition, % at 14.8 µM; hit rate 0.34% among 300,000; AID 1950, 2009; in the data active means inhibition above about 28%
ALR inh – inhibitors of human ALR sulfhydryl oxidase, primary screen, biochemical, H2O2 detection, HRP-luminol luminescence, single point; FAD-linked sulfhydryl oxidase ALR (Homo sapiens), P55789; purified ALR, DTT oxidation; inhibition, % (no concentration beside the values); hit rate 3.8% among 290,000; AID 485317, 2010;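 active means mean replicate inhibition above about 79%, with every replicate also reaching it, limit read from the data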
Target sequence (P55789 whole entry, looked up): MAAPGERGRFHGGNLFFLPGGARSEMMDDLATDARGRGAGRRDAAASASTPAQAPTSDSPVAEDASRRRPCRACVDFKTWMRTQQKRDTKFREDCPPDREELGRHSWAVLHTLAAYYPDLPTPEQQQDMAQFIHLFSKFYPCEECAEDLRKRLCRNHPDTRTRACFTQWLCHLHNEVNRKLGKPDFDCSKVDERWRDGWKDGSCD
NS3 helicase inh – inhibitors of HCV NS3 helicase, primary screen, biochemical, Cy5 molecular beacon fluorescence; Hepatitis C virus NS3 helicase; NS3 helicase DNA unwinding; inhibition, % at 10.9 µM; hit rate 0.56% among 290,000;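 active means inhibition above the mean of all tested compounds plus 3 SD, set per campaign, cut at about 35% in these data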;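 further: 0% = DMSO wells and 100% = thioflavine S control wells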
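Compound dosing – single dose, 10.9 µM nominal final, DMSO 0.8% final · System – NS3 helicase fragment of HCV · Buffer or medium – MOPS pH 6.5, MgCl2, DTT, Tween20, BSA · Signal – Cy5 beacon fluorescence read at start and 1 h · Also added – annealed dual-labelled DNA beacon duplex, ATP-started · Schedule – 1 h at 25 °C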
NS3 hel confirm – HCV NS3 helicase inhibitors, retest, confirmation, biochemical, Cy5 molecular beacon fluorescence, triplicate. shares compounds with NS3 helicase inh. NS3 helicase DNA unwinding. inhibition, % at 10.9 µM. hit rate 31% among 1,600;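 active means inhibition above the mean of all tested compounds plus 3 SD, cutoff set per campaign, cut at about 36% in these data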
DNA FID counter – compounds displacing fluorescent DNA intercalator, artefact control for HCV NS3 helicase inhibitor project, biochemical, FID fluorescence, triplicate; shares compounds with NS3 helicase inh; inhibition, % at 7.9 µM; DNA fluorescent intercalator displacement; hit rate 4% among 1,600; in the data active means inhibition above about 37%;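 further: 0% = vehicle and 100% = reference compound; higher means more displacement of ethidium bromide from the DNA hairpin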
FID counter DR – compounds displacing fluorescent intercalator from DNA, dose response, counter-screen for HCV NS3 helicase inhibitor project, biochemical, fluorescence | fluorescent intercalator displacement from DNA | 120 tested, under 10 active | AID 2172, 2009 | shares compounds with NS3 helicase inh | IC50, µM; call rule not given here
Numbers without * were called inactive; ? = inconclusive; nt = not tested or not shown.

SMILES	core dimer inh	M18AAP inhibitor	ZTA counter	EBNA-1 inh	ALR inh	NS3 helicase inh	NS3 hel confirm	DNA FID counter	others
Cc1[nH]c(C)c(S(=O)(=O)N(Cc2ccccc2)C(C)(C)C)c1C(=O)N1CCCC1	-7	1	1	-7	-9	38*	-10	-33
COC(=O)c1ccc(OC(C)C(=O)c2ccc(C)cc2)cc1 (centres undefined)	7	8	-13	17	-1	37*	-8	-16
CCOC(=O)c1c(NC(=O)C2C3C=CC(C3)C2C(=O)O)sc2c1CCC(CC)C2 (centres undefined)	10	4	14	-1	-3	39*	84*	-35
Cc1nn(CC(=O)NCCc2ccco2)c(=O)c2nn(-c3ccccc3)c(C)c12	38	-11	-4	3	53	48*	8	-7
Cc1ccc(CSC2=Nc3ccccc3C3=NC(CCC(=O)NCc4ccco4)C(=O)N23)cc1 (centres undefined)	32	7	1	-5	43	47*	-14	-38
Cc1ccc(-n2nc(-c3ccco3)cc2C(=O)O)c(C)c1	nt	-1	nt	nt	nt	47*	26	-5
COc1ccc(-c2ccc(=O)n(Cc3ccccc3)n2)cc1	1	-3	-3	5	-4	-12	nt	nt
O=c1[nH]c(=S)[nH]c2c1C(c1ccc(Br)cc1)c1c([nH]c(=S)[nH]c1=O)O2	30	-10	67*	31*	nt	43*	75*	5
Cc1ccc(C(=O)C2=C(O)C(=O)N(Cc3ccco3)C2c2cccc(Cl)c2)o1 (centres undefined)	30	13	-4	-2	6	74*	71*	-29	FID counter DR=>79
CCC(=Nc1ccc(N)cc1)C1=C(O)C(C(=O)OC)C(C)(C)CC1=O (centres undefined)	-18	8	13	1	31	47*	-16	-12
COc1cccc(/C=C2/C(=O)NN(c3ccc(F)cc3)C2=O)c1	nt	6	nt	nt	?	48*	16	14
O=C(N/N=C/c1c(O)ccc2ccccc12)c1ccc(CO)nc1	-10	15	-3	-5	-28	39*	7	-1
O=C(CSc1nnc(NC(=O)C2CC(=O)N(c3ccc(F)cc3)C2)s1)NC1CCCC1 (centres undefined)	27	3	10	-3	1	13	nt	nt
COc1ccc(N)cc1C#N	4	-2	-3	-1	-64	1	nt	nt
CCCCONc1ncnc2nonc12	-12	1	0	-11	2	6	nt	nt
COc1ccc(/C=C2\SC(=Nc3ccccc3OC)NC2=O)cc1	20	9	-12	-12	8	-7	nt	nt
Cc1cccc(C)c1-n1cccc1/C=C1/C(=N)N2C(=NC1=O)SN=C2S(C)(=O)=O	25	-12	16	9	56	-4	nt	nt
CCOc1ccc(-c2noc(CCC(=O)NC3CCCCC3)n2)cc1OC	10	0	7	6	1	-3	nt	nt
O=C(O)CCCCCCCCCCCc1ccccc1	-6	2	7	-3	25	38*	70*	-37
CCOC(=O)c1c(NC(=O)C(C)Sc2nnc(C)c(=O)[nH]2)sc2c1CCCC2 (centres undefined)	-2	-5	-13	7	2	-26	nt	nt
Cc1ccc(CN2C(=O)CCC2C(=O)NCc2ccc(F)cc2)cc1 (centres undefined)	-3	-2	-2	3	-2	-1	nt	nt
O=C(COC(=O)C12CC3CC(CC(C3)C1)C2)NCCc1ccccc1	-1	-4	-2	11	-2	1	nt	nt
COc1ccc(-c2cc(C(F)F)n3ncc(C(=O)N4CCc5ccccc54)c3n2)cc1	13	-1	-16	-3	1	-10	nt	nt
CCCCCOc1ccc(/C=c2\sc3nc(=O)c(-c4ccccc4)nn3c2=O)cc1OC	2	-8	9	7	-6	43*	72*	-20	FID counter DR=>79
C=CCn1c(SCC(=O)Nc2ccccc2C)nc2sc(C)c(C)c2c1=O	-2	5	9	-7	-3	-4	nt	nt
SMILES	core dimer inh	M18AAP inhibitor	ZTA counter	EBNA-1 inh	ALR inh	NS3 helicase inh	NS3 hel confirm	DNA FID counter	others
Cc1nn(Cc2ccc(Cl)c(Cl)c2)c(C)c1NC(=O)c1cc(-c2ccco2)on1	14	-4	-13	0	1	40*	-9	-55
CCCCCCCCCc1nc2sc3c(c2c(=O)n1NC(=O)c1ccccc1[N+](=O)[O-])CC(C)(C)OC3	22	-7	2	-7	-28	37*	50*	4	FID counter DR=>79
Cn1c(=S)[nH]c2sc3c(c2c1=O)CCC(C(C)(C)C)C3 (centres undefined)	11	-3	2	9	-1	43*	8	-13
CCCCn1c(N)c(N(CCC(C)C)C(=O)CCCc2nc3ccccc3s2)c(=O)[nH]c1=O	-9	10	6	0	-3	38*	3	-35
O=C(Nc1cc(-c2ccccc2)sc1C(=O)O)c1cccc(F)c1	nt	13	nt	nt	56	39*	46*	18
COc1ccc(C(=O)CSc2nc(SC)ns2)cc1OC	-9	-10	7	0	nt	1	nt	nt
Cc1ccc(CNc2ccc3c(c2)ncn3C)cc1	-12	2	-16	0	67	-6	nt	nt
O=C(O)CCn1c(SCCOc2ccccc2)nc2ccccc21	-19	0	-1	2	3	41*	-17	-2
O=[N+]([O-])/C=C/c1c(OCc2ccccc2)ccc2ccccc12	8	13	9	-2	-21	9	nt	nt
COC(=O)c1ccccc1-c1ccc(/C=N/NC(=O)c2cc3ccccc3o2)o1	1	13	-5	4	1	38*	-5	-26
COC(=O)c1cn(C(=O)c2cc(OC)cc(OC)c2)c2ccccc12	-12	-1	-11	-4	12	1	nt	nt
